Consider seven compounds from ChEMBL document CHEMBL1126570, “Synthesis and cytotoxicity of potential tumor-inhibitory analogues of trimelamol (2,4,6-tris[(hydroxymethyl)methylamino]-1,3,5-triazine) having electron-withdrawing groups in place of methyl” (J Med Chem, 1993).

≈ marks a conversion by molar mass, not a printed value.

The nature of series [1]: Half-life was determined in 0.9%sodium chloride at 5.2 pH at room temperature. In kind it is ADME. The following applies: 0.9% sodium chloride solution, pH 5.2. The method in brief:
(§1)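 Compound added from 50 mM DMSO stock to 10 mL of medium in polypropylene tubes, final 100 μM; tubes held in water baths at 37 °C or ambient (20–24 °C). Remaining parent measured by HPLC on C8 column, UV 225 nm; t1/2 from semilog plot of peak area versus time. Run on at least two occasions, variation 2–22%.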

Another series concerns NCI-H69. In words: In vitro cytotoxicity against human small cell lung cancer H69 cell lines. The series is classed as functional, cell-based. In short, it runs like this:
(§2)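 MTT assay on suspension lines dispersed to single cells (L1210 RPMI/10% DHS; ADJ/PC6 DMEM/20% DHS plus hydrocortisone, insulin; H69 RPMI/10% FCS; Walker 256 DMEM/10% DHS), 1×10^3–8×10^3 cells/well. Continuous exposure 72–144 h, 37 °C; MTT 4–5 h, plates spun, formazan in DMSO, A540 vs untreated control. 3–6 replicate wells, each assay at least twice.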

A short description of series [2]: Aqueous solubility was determined. In kind it is physicochemical.
The subject of series [3] is ADJ/PC6 plasmacytoma (Mus musculus). In words: In vitro cytotoxicity against PC6 murine plasmacytoma cell lines.
Series [4] can be described thus: Half-life was determined in water at 7.5 pH at 37 degree C. The series is classed as ADME. The note with it: pH 7.5. In short, it runs like this:
as §1

The nature of series [5]: In vitro cytotoxicity against walker rat carcinoma 256 cell lines. The series is classed as functional. In short, it runs like this: as §2
Series [6] is described as follows: Half-life was determined in water at 7.5 pH at room temperature. The series is classed as ADME. The note with it: pH 7.5. The method in brief:
as §1

Series [7] can be described thus: Half-life was determined in 5%dextrose at 4.0 pH at room temperature. In kind it is ADME. The following applies: 5% dextrose solution, pH 4. The method in brief: as §1
The test system of the next series is L1210. Nature of the series: In vitro cytotoxicity against L1210 murine lymphocytic leukemia cell lines. The following applies: Mus musculus. The series is classed as functional, cell-based. In short, it runs like this: as §2
The nature of series [8]: Half-life was determined in water at 2.0 pH at 37 degree C. In kind it is ADME. The following applies: pH 2. In short, it runs like this: as §1
Series [9] can be described thus: In vitro cytotoxicity against GCT cell lines. The series is classed as functional, cell-based. The note with it: Homo sapiens. The method in brief:
(§3)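 MTT assay on GCT-27 and GCT-27/CisR (DMEM, 10% FCS, glutamine, hydrocortisone, insulin), trypsinized to single cells, 1×10^3–8×10^3 cells/well. Continuous drug exposure, 72–144 h at 37 °C, 8% CO2; MTT 4–5 h, formazan in DMSO, A540 (ref 690) as fraction of untreated control. 3–6 replicate wells per concentration, each assay at least twice.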

The nature of series [10]: In vitro cytotoxicity against GCT / cisR cell lines. In kind it is functional, cell-based. The following applies: Homo sapiens. In short, it runs like this: as §3
The nature of series [11]: Half-life was determined in water at 5.0 pH at room temperature. In kind it is ADME. The note with it: pH 5. In short, it runs like this:
as §1

Series [12] in a line: Half-life was determined in water at 5.0 pH at 37 degree C. The series is classed as ADME. The note with it: pH 5. In short, it runs like this:
as §1

The half-life is the time needed for the level to fall by half in the phase considered. A low value points to rapid decline. What is called IC50 is the concentration at which inhibition is half-maximal. Read a low IC50 as greater potency in that assay. As usually defined, the solubility is the dissolved amount per volume that the medium holds. Regarding `OCN(CC(F)(F)F)c1nc(N(CO)CC(F)(F)F)nc(N(CO)CC(F)(F)F)n1`, the half-life in series [1] worked out at 3.96 days; in series [4], 690 min; in [6], 3.54 days; in series [7], 3000 min; in series [8], 60 min. Further, the IC50 is 12.8 µM in the series on NCI-H69, 29.5 µM in [3], 12.2 µM in [5] and 55.1 µM with L1210. Further, the solubility in series [2] came to 30 µg/mL (≈ 64.9 µM).
`CNc1nc(NCC(F)(F)F)nc(N(CO)CC(F)(F)F)n1`: the IC50 with NCI-H69 was found to be 32.2 µM; in [3], 71.4 µM; in series [5], 27.5 µM; with L1210 it was 112 µM.
As for `OCN(CC(F)(F)F)c1nc(NCC(F)(F)F)nc(NCC(F)(F)F)n1`, the IC50 in the series on NCI-H69 was determined as 42.3 µM; in series [3] it was 77.6 µM; in series [5], 22.5 µM; with L1210 it was 83.2 µM.
On to `CN(CO)c1nc(N(C)CO)nc(N(C)CO)n1` [TRIMELAMOL], for which the IC50 worked out at 24.3 µM in [9]; 30.9 µM in [10]; 8.5 µM in the series with NCI-H69; 12.9 µM in series [3]; 9.4 µM in [5]; 33.4 µM in the series on L1210. Besides, the half-life is 0.191 days in series [1]; 0.569 days in [11]; 120 min in series [4]; 200 min in series [12]; 350 min in series [7]. The solubility in series [2] worked out at 4500 µg/mL (≈ 17400 µM).
In the case of `OCOCN(CC(F)(F)F)c1nc(N(CO)CC(F)(F)F)nc(N(CO)CC(F)(F)F)n1`, the IC50 in series [9] was found to be 25.8 µM; in [10] it was 23.7 µM; in the series on NCI-H69, 13.4 µM; in series [3], 29.8 µM.
As for `C#CCN(CO)c1nc(N(CO)CC#C)nc(N(CO)CC#C)n1`, the IC50 in series [9] stood at 53.9 µM; in series [10], 47.3 µM; in the series on NCI-H69, 13.1 µM; in [3] it was 35.2 µM; in series [5] it was 14.1 µM; in the series with L1210, 47.8 µM. The compound further came in with a solubility in [2] of 30 µg/mL (≈ 90.8 µM). Further, the half-life in series [4] worked out at 450 min; in series [8], 40 min.
For `N#CCN(CO)c1nc(N(CO)CC#N)nc(N(CO)CC#N)n1`, the half-life in [1] is 5.62 days; in series [11] it was 4.25 days; in series [4], 275 min; in [6], 3.13 days; in [12], 960 min; in series [7], 10800 min. The half-life in series [8] was determined as 350 min. The IC50 in the series with NCI-H69 was 11.8 µM; in [3], 19.4 µM; in series [5], 7.5 µM; with L1210, 32.4 µM. Moreover, the concentration in solution in series [2] (solubility) was 1000 µg/mL (≈ 3000 µM).
